Bioassay records deposited in PubChem by several laboratories.
pCIP destab: lowers stability of the mouse p/CIP coactivator protein; F442A p/CIP-EGFP cells, EGFP fluorescence, 16 h; actives 0.01% (n = 290,000); Q05BA5; decrease of EGFP signal, % at 10 µM;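 active = EGFP signal decrease of at least 30% at 10 µM or well 3 SD below plate mean, unless failing retest; inactive = the rest, including hits failing retest or dose response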
GASC-1 inh: human JMJD2C demethylase inhibition | AID 2099 | actives 0.069% (n = 330,000) | Q9H3R0 | GST-JMJD2C(1-420) H3K9me3 demethylation, DELFIA europium | inhibition, % at 2.35 µM;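 active = more than half of a compound's replicate wells show inhibition beyond 50%, single wells judged on their own value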;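 note: signal counts dimethyl H3K9 product captured on neutravidin plate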
Target sequence (Q9H3R0 1-420 limits assumed): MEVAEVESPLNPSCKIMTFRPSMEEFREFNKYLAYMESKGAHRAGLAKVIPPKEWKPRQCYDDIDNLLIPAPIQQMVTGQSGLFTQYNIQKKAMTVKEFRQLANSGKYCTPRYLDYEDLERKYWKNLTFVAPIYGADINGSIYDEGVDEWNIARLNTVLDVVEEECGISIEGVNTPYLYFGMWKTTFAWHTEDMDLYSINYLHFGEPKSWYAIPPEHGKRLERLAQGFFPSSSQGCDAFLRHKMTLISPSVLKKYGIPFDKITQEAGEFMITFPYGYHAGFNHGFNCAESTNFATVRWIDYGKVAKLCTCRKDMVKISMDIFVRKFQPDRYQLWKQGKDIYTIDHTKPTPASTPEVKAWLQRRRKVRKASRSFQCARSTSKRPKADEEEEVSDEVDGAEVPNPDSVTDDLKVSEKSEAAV
VLA-4 inh: inhibition in a human VLA-4 binding assay. VLA-4 expressing cells, ligand binding flow cytometry. inhibition, % (about 7 µM as worked out from the volumes in the protocol). actives 0.2% (n = 330,000). AID 2557; in the data active = inhibition above about 50%
Arrestin-AP2 inh: inhibitors of human beta-arrestin and AP2 interaction. AID 504490. inhibition, % at 10 µM. actives 0.31% (n = 340,000). FITC-arrestin peptide / GST-AP2 beads, flow cytometry; AP2 beta2 appendage carries R879A mutation;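 active = inhibition above a set limit, near 3 SD of compounds lacking own fluorescence, cut at about 54% in these data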
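System: GST-AP2 R879A glutathione beads; medium: PBS, Tween 20 0.05%, BSA 0.1%; reagent: fluorescein-tagged arrestin peptide at 50 nM final; schedule: pre-incubation 12 min, peptide binding 1 h, room temperature; detection: flow cytometry, FL1 (488/535 nm); read-out: inhibition as reduced fluorescein signal on beads, percent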
VLA-4 allo CP: human VLA-4 allosteric modulation in cherry picked compounds; shares compounds with VLA-4 inh; U937 cells, HUTS-21 LIBS mAb binding, flow cytometry; LDV ligand present at threefold Kd; inhibition, % at 6.7 µM; actives 2% (n = 1,300); AID 2813; in the data active = inhibition above about 40%
A number is an active result; n = inactive; x = no result shown. Hits are enriched below; roughly 0.57% of the tested compounds scored in any of these assays.

SMILES | pCIP destab | GASC-1 inh | VLA-4 inh | Arrestin-AP2 inh | VLA-4 allo CP
Cc1ccc(C(=O)N2CC(C(=O)O)C2)cc1 | n | n | n | n | x
CCCn1nnnc1SCC(=O)NCc1ccc(OC)cc1 | n | n | n | n | x
Cc1cc(C)nc(-n2ncc3c2CC(C)CC3=O)n1 (stereo not drawn) | n | n | n | n | n
CC(C)n1nnnc1SCC(=O)NCc1ccc2c(c1)OCO2 | n | n | n | n | x
CCOC(=O)c1ccc(N2C(=O)CC(N3CCOCC3)C2=O)cc1 (stereo not drawn) | n | n | n | n | n
COC(=O)c1c(C)[nH]c(C(=O)COC(=O)c2c(C)noc2C)c1C | x | n | n | n | n
COc1ccccc1NC(=O)CN1C(=O)CC(C)S(=O)(=O)c2ccccc21 (stereo not drawn) | n | n | n | n | x
C/C(=N\NC(=O)c1ccccc1)c1ccccc1F | n | n | n | n | x
CCOC(=O)CNS(=O)(=O)c1cc(-c2nnc(Nc3ccc4c(c3)OCO4)c3ccccc23)ccc1C | n | n | 61.0 | n | n
Cc1ccc(C(=O)c2cc([N+](=O)[O-])ccc2N2CCOCC2)cc1C | n | n | n | n | n
CC(=O)Nc1ccc2nc(-c3cccn3C)[nH]c2c1 | n | n | n | n | x
C/C(=N\Nc1ccc([N+](=O)[O-])cc1[N+](=O)[O-])c1cccnc1 | n | n | n | n | n
CCCN(C(=O)c1ccccc1N)c1c(C)n(C)n(-c2ccccc2)c1=O | n | n | n | n | n
CC(=O)Nc1ccc(NC(=O)CN(c2cc(Cl)ccc2Cl)S(C)(=O)=O)cc1 | n | n | 59.9 | n | n
COc1ccc(-c2noc(C3CCCN(C(=O)c4cccc(C)c4)C3)n2)cc1 (stereo not drawn) | n | n | n | n | x
COc1cc(/C=N\Nc2cc(=O)n(C)c(=O)n2C)ccc1O | n | n | n | n | x
CCC(=NCCc1c(C)[nH]c2ccc(C)cc12)C1=C(O)CC(c2ccccc2)CC1=O (stereo not drawn) | n | n | n | n | n
COc1ccccc1CN1C(=NC(=O)CCC2CCCC2)SC2CS(=O)(=O)CC21 (stereo not drawn) | n | n | n | n | x
OC(CNCc1ccco1)Cn1c2ccc(Br)cc2c2cc(Br)ccc21 (stereo not drawn) | n | n | 66.6 | n | n
Cc1nc2nc(SCC(=O)c3cccc([N+](=O)[O-])c3)[nH]c2cc1Br | n | n | n | n | n
COc1cccc(NC(=O)CSCC(=O)Nc2ccccc2)c1 | n | n | n | n | x
COc1ccc(OC)c2sc(NC(=O)c3cccc(N4C(=O)CCC4=O)c3)nc12 | n | n | 64.6 | n | n
COc1ccc(S(=O)(=O)CC(=O)c2cc(C)c(O)c(C)c2)cc1 | n | n | 50.4 | n | n
COc1ccc(NC2CCCN(C(=O)c3ccc(OC)o3)C2)cc1 (stereo not drawn) | n | n | x | n | x
COC(=O)c1cccnc1-n1c(=O)c2cccnc2n(Cc2cccc([N+](=O)[O-])c2)c1=O | n | n | 67.0 | n | n
SMILES | pCIP destab | GASC-1 inh | VLA-4 inh | Arrestin-AP2 inh | VLA-4 allo CP
CCOC(=O)c1cc(CC)sc1NC(=O)C(c1ccccc1)c1ccccc1 | n | n | n | n | n
C=CCn1c(C)cc(C2=NNC(=NC(C)(C)C)SC2)c1C | n | n | n | n | n
CC(C)CCn1c(C(C)O)nc2ccccc21 (stereo not drawn) | n | n | 86.7 | n | n
O=S(=O)(c1cccc2cccnc12)N1CCN(c2ccc(F)cc2)CC1 | n | n | n | n | x
O=C(COc1ccccc1)Nc1nccs1 | n | n | n | n | x
CCCn1c(C(C)Nc2nc(-c3ccc(Cl)c([N+](=O)[O-])c3)cs2)nc2ccccc21 (stereo not drawn) | n | n | n | n | x
CCCCCCCCN1[C@@H](CC(=O)OCC)c2cc(F)ccc2S1(=O)=O | x | n | n | n | x
CCOC(=O)N1CCN(C(=O)c2ccc([N+](=O)[O-])cc2Cl)CC1 | n | n | n | n | x
CCN1CCN(c2nc(Nc3cccc(OC)c3)nc(N)c2[N+](=O)[O-])CC1 | n | n | n | n | n
S=C(NCCC(c1ccccc1)c1ccccc1)Nc1cccc(Cl)c1 | n | n | 93.4 | n | n
OC(CN1CCOCC1)Cn1c2ccccc2c2ccccc21 (stereo not drawn) | n | n | n | n | x
CCN(CC)c1ccc(CNc2ccc3c(c2)ncn3C(C)(C)C)cc1 | n | x | 53.7 | n | n
CC(C1CC1)N(C(=O)c1ccccc1[N+](=O)[O-])c1ccccc1 (stereo not drawn) | n | n | n | n | x
CCCOc1ccc(C(=O)OCC(=O)c2c(N)n(C)c(=O)n(C)c2=O)cc1OC | n | n | n | n | x
CCN1CCN(Cc2ccc(NC(=O)c3ccc(C)c(NC(=O)N4CCNC4=O)c3)cc2C(F)(F)F)CC1 | n | n | n | n | n
FC(F)(F)c1cccnc1N1CCN(c2ncnc3nc[nH]c23)CC1 | n | n | 49.7 | n | n
COc1ccc(S(=O)(=O)N2CCCC(C(=O)NCc3cccnc3)C2)cc1OC (stereo not drawn) | x | n | 50.5 | n | n
Fc1ccccc1N1CCN(c2ncnc3nc[nH]c23)CC1 | n | n | n | n | x
O=C(N1CCOCC1)N1CCC(NC(=O)C23CC4CC(CC(C4)C2)C3)CC1 | n | n | 52.3 | n | n
Cc1ccc(Oc2cnc3ccccc3n2)cc1 | n | n | 52.6 | n | n
Cc1cccc(-n2ncc3c(NCCCO)ncnc32)c1 | n | n | n | n | x
CS(=O)(=O)N(CC(=O)Nc1cc(Cl)ccc1Cl)c1ccccc1Cl | n | n | n | n | x
S=C(NCc1cccc(Cl)c1)NC1CCCCC1 | n | n | n | n | x
O=C(Cc1ccccc1[N+](=O)[O-])N1CCOCC1 | n | n | n | n | x
Cc1cccc(NC(=O)C2CCN(C(=O)c3ccc(F)cc3)CC2)n1 | x | n | n | n | n
SMILES | pCIP destab | GASC-1 inh | VLA-4 inh | Arrestin-AP2 inh | VLA-4 allo CP
O=C(COc1coc(CN2CCc3ccccc3C2)cc1=O)Nc1cccc(F)c1 | x | n | n | n | x
CNc1nc(OCCNC(=O)Nc2ccccc2)nc(N2CCOCC2)n1 | n | n | 58.8 | n | n
CN(C)c1ccc(S(=O)(=O)NCC(=O)N2CCN(c3ccccc3)CC2)cc1[N+](=O)[O-] | x | n | n | n | x
COc1cc(CCCN2C(=O)C(=O)NC[C@@H]2Cc2ccc(O)cc2)cc(OC)c1OC | n | n | n | x | x
COc1ccc(NC(=O)N(C)C[C@H]2Oc3c(NS(=O)(=O)c4ccc(F)cc4)cccc3C(=O)N([C@H](C)CO)C[C@@H]2C)cc1 | x | x | n | n | x
O=C(O)c1cc(O)ccc1NC(=O)C(c1ccccc1)c1ccccc1 | n | n | n | n | n
O=C(NCc1ccccc1F)c1ccc(S(=O)(=O)NCc2ccco2)cc1 | x | x | x | n | x
COc1cc(CNc2cccc(C(=O)O)c2)cc(Br)c1OCC(=O)NC(C)(C)C | n | n | n | n | x
O=C(N1CCOCC1)C12CCC3CC(CC(C3)C1)C2 | n | n | n | n | x
CCN(C[C@H]1N[C@@](Cc2ccccc2)(C(=O)OC)[C@H]2C(=O)N(Cc3ccccc3)C(=O)[C@@H]12)S(=O)(=O)c1ccc(OC(F)(F)F)cc1 | x | n | n | n | n
